Assay results taken from ChEMBL document CHEMBL1926573, “Synthesis, antiproliferative activity and genotoxicity of novel anthracene-containing aminophosphonates and a new anthracene-derived Schiff base” (Bioorg Med Chem, 2012).
≈ marks a conversion by molar mass, not a printed value. Calls of active or inactive are those of the source. The rule behind the calls is not given here.

Experiments:
HT-29 = assay: Cytotoxicity against human HT-29 cells after 24 hrs by MTT assay; assay type: functional, cell-based; conditions: HT-29, 24 h
Outline: (§1)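 Human tumor lines were grown in RPMI 1640 (MCF-7, HBL-100) or high-glucose DMEM (others) with 10% FCS at 37.5 °C and 5% CO2. Cells were seeded at 1×10^4/well, allowed to adhere 24 h, then exposed 24 h to 1–0.0681 mg/ml (1.47-fold dilutions) from DMSO stock diluted in PBS, with DMSO ≤1%. Doxorubicin was the reference. MTT-formazan was read at 580 nm. IC50 by non-linear regression; mean ± SD of three experiments.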

MCF7 = assay: Cytotoxicity against human MCF7 cells after 24 hrs by MTT assay; assay type: functional, cell-based; conditions: MCF7, 24 h; outline: as §1
Bone marrow cell [1] = assay: Induction of clastogenic effect in ICR mouse bone marrow cells assessed as chromosomal aberration at 100 mg/kg, ip after 48 hrs; assay type: functional; conditions: route intraperitoneal
Outline: (§2)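 ICR mice (male and female, 20 ± 1.5 g; 4 males + 4 females per treated group, 10 per control group) given compound ip at 10 or 100 mg/kg; mitomycin C 3.5 mg/kg positive control, 0.9% saline negative control. Colchicine 0.4 mg/kg ip 1 h before femoral marrow harvest at 24 or 48 h. Cells put in 0.075 M KCl (37 °C, 20 min), fixed in methanol–acetic acid 3:1, stained with Giemsa. ≥50 metaphases scored per animal. Mitotic index counted in 1500 cells per animal. Group mean ± SEM, Student's t-test.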

MDA-MB-231 = assay: Cytotoxicity against human MDA-MB-231 cells after 24 hrs by MTT assay; assay type: functional, cell-based; conditions: MDA-MB-231, 24 h; outline: as §1
Bone marrow cell [2] = assay: Induction of clastogenic effect in ICR mouse bone marrow cells assessed as chromosomal aberration at 100 mg/kg, ip after 24 hrs; assay type: functional; conditions: route intraperitoneal; outline: as §2
HepG2 = assay: Cytotoxicity against human HepG2 cells after 24 hrs by MTT assay; assay type: functional, cell-based; conditions: HepG2, 24 h; outline: as §1
HBL-100 [3] = assay: Cytotoxicity against human HBL100 cells after 24 hrs by MTT assay; assay type: functional, cell-based; conditions: HBL-100, 24 h; outline: as §1
Bone marrow cell [4] = assay: Induction of mitosis in ICR mouse bone marrow cells assessed as mitotic index at 10 mg/kg, ip after 48 hrs; assay type: functional; conditions: route intraperitoneal; outline: as §2
Bone marrow cell [5] = assay: Induction of mitosis in ICR mouse bone marrow cells assessed as mitotic index at 100 mg/kg, ip after 48 hrs; assay type: functional; conditions: route intraperitoneal; outline: as §2
Bone marrow cell [6] = assay: Antiproliferative activity in ICR mouse bone marrow cells assessed as inhibition of cell division at 10 to 100 mg/kg, ip measured after 48 hrs; assay type: functional, organism-based; outline: as §2
Bone marrow cell [7] = assay: Induction of clastogenic effect in ICR mouse bone marrow cells assessed as chromosomal aberration at 10 mg/kg, ip after 48 hrs; assay type: functional; conditions: route intraperitoneal; outline: as §2
Bone marrow cell [8] = assay: Induction of mitosis in ICR mouse bone marrow cells assessed as mitotic index at 10 mg/kg, ip after 24 hrs; assay type: functional; conditions: route intraperitoneal; outline: as §2
HeLa = assay: Cytotoxicity against human HeLa cells after 24 hrs by MTT assay; assay type: functional, cell-based; outline: as §1
Bone marrow cell [9] = assay: Induction of mitosis in ICR mouse bone marrow cells assessed as mitotic index at 100 mg/kg, ip after 24 hrs; assay type: functional; conditions: route intraperitoneal; outline: as §2
647-V = assay: Cytotoxicity against human 647V cells after 24 hrs by MTT assay; assay type: functional, cell-based; outline: as §1
Bone marrow cell [10] = assay: Induction of clastogenic effect in ICR mouse bone marrow cells assessed as chromosomal aberration at 10 mg/kg, ip after 24 hrs; assay type: functional; conditions: route intraperitoneal; outline: as §2
[11] = Drug uptake in nuclear membrane of human HBL100 cells at non-toxic concentration after 24 hrs by fluorescent microscopic analysis; assay type: ADME, cell membranes; conditions: hbl-100, 24 h
Outline: (§3)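 HBL-100 cells were seeded at 1×10^5/ml on diagnostic slides, adhered overnight (37.5 °C, 5% CO2), and exposed 24 h to non-toxic concentrations. Intrinsic anthracene fluorescence was imaged by fluorescence microscopy to locate subcellular distribution.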

[12] = Drug uptake in nuclei of human HBL100 cells at non-toxic concentration after 24 hrs by fluorescent microscopic analysis; assay type: ADME, cell-based, Nucleus; conditions: hbl-100, 24 h; outline: as §3
HBL-100 [13] = assay: Ratio of Doxorubicin IC50 to compound IC50 for human HBL100 cells after 24 hrs by MTT assay; assay type: functional
Bone marrow cell [14] = assay: Induction of clastogenic effect in ICR mouse bone marrow cells assessed as chromosomal breaks and fragmentation at 10 to 100 mg/kg, ip; assay type: functional; conditions: dose mg/kg 10-100; route intraperitoneal; outline: as §2
Bone marrow cell [15] = assay: Induction of clastogenic effect in ICR mouse bone marrow cells assessed as rearrangement in centromere to centromeric fusion at 10 to 100 mg/kg, ip; assay type: functional; conditions: dose mg/kg 10-100; route intraperitoneal; outline: as §2
[16] = Drug uptake in cytoplasm of human HBL100 cells at non-toxic concentration after 24 hrs by fluorescent microscopic analysis; assay type: ADME, cell-based; conditions: hbl-100, 24 h; outline: as §3
Bone marrow cell [17] = assay: Induction of clastogenic effect in ICR mouse bone marrow cells assessed as chromosomal aberration at 3.5 mg/kg, ip after 48 hrs; assay type: functional; conditions: route intraperitoneal; outline: as §2
Bone marrow cell [18] = assay: Induction of clastogenic effect in ICR mouse bone marrow cells assessed as chromosomal aberration at 3.5 mg/kg, ip after 24 hrs; assay type: functional; conditions: route intraperitoneal; outline: as §2
Bone marrow cell [19] = assay: Induction of clastogenic effect in ICR mouse bone marrow cells assessed as chromosomal breaks and fragmentation at 3.5 mg/kg, ip after 24 hrs; assay type: functional; conditions: route intraperitoneal; outline: as §2
Bone marrow cell [20] = assay: Induction of clastogenic effect in ICR mouse bone marrow cells assessed as rearrangement in centromere to centromeric fusion at 3.5 mg/kg, ip after 24 hrs; assay type: functional; conditions: route intraperitoneal; outline: as §2
Bone marrow cell [21] = assay: Induction of mitosis in ICR mouse bone marrow cells assessed as mitotic index at 3.5 mg/kg, ip after 24 hrs; assay type: functional; conditions: route intraperitoneal; outline: as §2
Bone marrow cell [22] = assay: Induction of mitosis in ICR mouse bone marrow cells assessed as mitotic index at 3.5 mg/kg, ip after 48 hrs; assay type: functional; conditions: route intraperitoneal; outline: as §2

SMILES | IC50 (HT-29) | IC50 (MCF7) | Activity (Bone marrow cell [1]) | IC50 (MDA-MB-231) | Activity (Bone marrow cell [2]) | IC50 (HepG2) | IC50 (HBL-100 [3]) | Activity (Bone marrow cell [4]) | Activity (Bone marrow cell [5]) | Activity (Bone marrow cell [7]) | Activity (Bone marrow cell [8]) | IC50 (HeLa) | Activity (Bone marrow cell [9]) | IC50 (647-V) | Activity (Bone marrow cell [10]) | further results
COP(=O)(OC)C(Nc1ccc(C)cc1)c1c2ccccc2cc2ccccc12 (configuration not stated) | > 2000 µg/mL | 450 µg/mL (≈ 1110 µM) | 6% | 880 µg/mL (≈ 2170 µM) | 5.5% | 830 µg/mL (≈ 2050 µM) | 20 µg/mL (≈ 49.3 µM) | 15.6 ‰ | 14.1 ‰ | 4.75% | 12.6 ‰ | > 2000 µg/mL | 12 ‰ | 600 µg/mL (≈ 1480 µM) | 4% | Activity (Bone marrow cell [6]): inactive
CCOP(=O)(OCC)C(Nc1ccc(C)cc1)c1c2ccccc2cc2ccccc12 (configuration not stated) | > 2000 µg/mL | > 2000 µg/mL | 8% | > 2000 µg/mL | 8.5% | > 2000 µg/mL | 730 µg/mL (≈ 1680 µM) | 11.9 ‰ | 11.8 ‰ | 6% | 13.4 ‰ | 1940 µg/mL (≈ 4480 µM) | 16.1 ‰ | > 2000 µg/mL | 4.75% | Drug uptake [11]: Active; Drug uptake [12]: Active
CCOP(=O)(OCC)C(NCc1ccco1)c1c2ccccc2cc2ccccc12 (configuration not stated) | 110 µg/mL (≈ 260 µM) | 100 µg/mL (≈ 236 µM) |  | 70 µg/mL (≈ 165 µM) |  | 110 µg/mL (≈ 260 µM) | 70 µg/mL (≈ 165 µM) | 10.1 ‰ |  | 4.75% | 15.1 ‰ | 120 µg/mL (≈ 283 µM) |  | 70 µg/mL (≈ 165 µM) | 6.25% | Ratio IC50 (HBL-100 [13]): 2
Cc1ccc(/N=C/c2c3ccccc3cc3ccccc23)cc1 | 80 µg/mL (≈ 271 µM) | 450 µg/mL (≈ 1520 µM) | 6.5% | 120 µg/mL (≈ 406 µM) | 6.57% | 180 µg/mL (≈ 609 µM) | 310 µg/mL (≈ 1050 µM) | 8.45 ‰ | 11.7 ‰ | 5% | 12.6 ‰ | 170 µg/mL (≈ 576 µM) | 10.7 ‰ | 130 µg/mL (≈ 440 µM) | 5.25% | Activity (Bone marrow cell [14]): 35.6%; Activity (Bone marrow cell [15]): 62.17%; Drug uptake [16]: Active
COc1cccc2c1C(=O)c1c(O)c3c(c(O)c1C2=O)C[C@@](O)(C(=O)CO)C[C@@H]3O[C@H]1C[C@H](N)[C@H](O)[C@H](C)O1.Cl [DOXORUBICIN HYDROCHLORIDE] | 580 µg/mL | < 68 µg/mL |  | < 68 µg/mL |  | < 68 µg/mL | 140 µg/mL |  |  |  |  | < 68 µg/mL |  | < 68 µg/mL |  | 
C(=N\Cc1ccco1)/c1c2ccccc2cc2ccccc12 | 200 µg/mL (≈ 701 µM) | 260 µg/mL (≈ 911 µM) | 5.5% | 450 µg/mL (≈ 1580 µM) | 5.5% | 120 µg/mL (≈ 421 µM) | 460 µg/mL (≈ 1610 µM) | 10.2 ‰ | 15.2 ‰ | 4.43% | 11.3 ‰ | 360 µg/mL (≈ 1260 µM) | 12.4 ‰ | 80 µg/mL (≈ 280 µM) | 4.75% | Activity (Bone marrow cell [6]): inactive
CO[C@@]12[C@H](COC(N)=O)C3=C(C(=O)C(C)=C(N)C3=O)N1C[C@@H]1N[C@@H]12 [MITOMYCIN] |  |  |  |  |  |  |  |  |  |  |  |  |  |  |  | Activity (Bone marrow cell [17]): 15.8%; Activity (Bone marrow cell [18]): 30.5%; Activity (Bone marrow cell [19]): 75.1%; Activity (Bone marrow cell [20]): 24.9%; Activity (Bone marrow cell [21]): 5.49 ‰; Activity (Bone marrow cell [22]): 7.29 ‰
